The nature of data set [1]: Permeability in human Caco2 cells. The format is ADME, cell-based. The note with it: Caco-2, read-out: permeability.
Another data set deals with MT2. In words: Cytotoxicity against human MT2 cells assessed as decrease in cell viability after 3 days […]. The note with it: MT2, 72 h. Type of data set: functional.
The subject of data set [2] is Human immunodeficiency virus 1. The data set can be described thus: Antiviral activity against ENV pseudotyped CCR5-tropic HIV1 […] infected in human HeLa67 cells after 3 days by luciferase reporter gene assay. Type of data set: functional, organism-based. Conditions: Human immunodeficiency virus 1, HeLa67, 72 h. The essentials: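 Single-cycle infection with env-deleted, luciferase-reporter HIV-1 pseudotyped with the JRFL (CCR5) envelope, supplied by transfection; viral titers normalized by luminescence without compound. HeLa 67 cells were infected in the presence of compounds given as 3-fold serial dilutions made from 30 mM DMSO stocks.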

The nature of data set [3]: Half life in human liver microsomes. The format is ADME, microsome. In general terms: Liver microsomes are a subcellular fraction often used to study metabolism.

Consider `COc1cnc(-c2ncco2)c2[nH]cc(C(=O)C(=O)N3CCN(C(=O)c4ccccc4)CC3)c12`, for which the Papp in data set [1] was 7.2 ×10⁻⁶ cm/s. Moreover, the 50% cytotoxic concentration (CC50) (commonly the concentration that lowers cell viability or growth by half) in the data set with MT2 was found to be 15000 nM. The EC50 (in general, the concentration at which the effect is half-maximal) in data set [2] came to 0.37 nM. In addition, the half-life (usually the time in which the quantity being followed falls by half) in data set [3] came out at 37 min.
On the same counts, the results for `COc1cnc(-c2cccc(N)n2)c2[nH]cc(C(=O)C(=O)N3CCN(C(=O)c4ccccc4)CC3)c12` are 6.6 ×10⁻⁶ cm/s, 122000 nM, 0.09 nM and 13 min.
In the case of `CCOc1ncc(-c2ncc(OC)c3c(C(=O)C(=O)N4CCN(C(=O)c5ccccc5)CC4)c[nH]c23)s1`, the CC50 in the data set with MT2 was over 300000 nM. The EC50 in data set [2] was determined as 0.1 nM. The molecule further returned a half-life in data set [3] of 17 min.
Consider `COc1cnc(-n2ccc(-c3cccc(-c4nn[nH]n4)c3)n2)c2[nH]cc(C(=O)C(=O)N3CCN(C(=O)c4ccccc4)CC3)c12`, for which the CC50 in the data set with MT2 turned out to be 128000 nM. Also, the EC50 in data set [2] was 0.02 nM.
Turning to `CNc1cnc(-c2ncc(OC)c3c(C(=O)C(=O)N4CCN(C(=O)c5ccccc5)CC4)c[nH]c23)cn1`, in the data set on MT2, the cytotoxic concentration (CC50) is over 95000 nM. The molecule further showed an EC50 in data set [2] of 0.02 nM. Further, the half-life in data set [3] was found to be 21 min.
On to `COc1cnc(-c2cnccn2)c2[nH]cc(C(=O)C(=O)N3CCN(C(=O)c4ccccn4)[C@@H](C)C3)c12`, for which the CC50 with MT2 was 267000 to 300000 nM. Moreover, the EC50 in data set [2] was found to be 1.04 nM.
Regarding `COc1cnc(-c2ccnnc2)c2[nH]cc(C(=O)C(=O)N3CCN(C(=O)c4ccccc4)CC3)c12`, in data set [1], the Papp is under 1.5 ×10⁻⁶ cm/s. The CC50 in the data set with MT2 came to 14000 nM. In addition, the midpoint of the response in data set [2], the EC50, lay at 0.19 nM. Moreover, in data set [3], the half-life stood at 48 min.
For the molecule `COc1cnc(-n2ccc(-c3ccc(-c4nn[nH]n4)cc3)n2)c2[nH]cc(C(=O)C(=O)N3CCN(C(=O)c4ccccc4)CC3)c12`, the CC50 with MT2 was over 300000 nM. This molecule also returned an EC50 in data set [2] of 0.03 nM.
In the case of `COc1cnc(-c2cccc(C)n2)c2[nH]cc(C(=O)C(=O)N3CCN(C(=O)c4ccccc4)CC3)c12`, in data set [1], the Papp came to 13.4 ×10⁻⁶ cm/s. In addition, the CC50 with MT2 worked out at 30000 nM. In data set [2], this molecule displayed a 50% effective concentration (EC50) of 0.59 nM. Moreover, the half-life in data set [3] turned out to be 12 min.
As for `COc1cnc(-c2cnc(N)s2)c2[nH]cc(C(=O)C(=O)N3CCN(C(=O)c4ccccc4)CC3)c12`, the CC50 in the data set with MT2 was over 250000 nM. The midpoint of the response in data set [2], the EC50, lay at 0.06 nM. Besides, in data set [3], the half-life stood at 26 min.
Turning to `COc1cnc(-c2cccs2)c2[nH]cc(C(=O)C(=O)N3CCN(C(=O)c4ccccc4)CC3)c12`, in data set [1], the Papp came to 6.6 ×10⁻⁶ cm/s. Moreover, the cytotoxic concentration (CC50) in the data set with MT2 was found to be 36000 nM. In data set [2], the half-maximal effective concentration (EC50) is 0.12 nM. The same molecule came in with a half-life in data set [3] of 18 min.
On the same counts, the results for `COc1cnc(-c2nccs2)c2[nH]cc(C(=O)C(=O)N3CCN(C(=O)c4ccccc4)CC3)c12` are under 1.5 ×10⁻⁶ cm/s, over 150000 nM, 0.02 nM and 17 min.
Turning to `COc1cnc(-n2cnc(C(=O)N(C)C)n2)c2[nH]cc(C(=O)C(=O)N3CCN(C(=O)c4ccccc4)CC3)c12`, in the data set on MT2, the CC50 is over 300000 nM. Moreover, the response in data set [2] was half-maximal at 0.1 nM (EC50).
Regarding `COc1cnc(-c2cncc(N)n2)c2[nH]cc(C(=O)C(=O)N3CCN(C(=O)c4ccccc4)CC3)c12`, in data set [1], the Papp was in the range of 1.5 to 2.2 ×10⁻⁶ cm/s. Moreover, in the data set on MT2, the CC50 came out at 14000 nM. In data set [2], the midpoint of the response, the EC50, lay at 0.06 nM. This molecule also registered a half-life in data set [3] of 21 min.
For `COc1cnc(-c2ccoc2)c2[nH]cc(C(=O)C(=O)N3CCN(C(=O)c4ccccc4)CC3)c12`, the Papp in data set [1] was 4.6 ×10⁻⁶ cm/s. For the same molecule, in the data set on MT2, the CC50 turned out to be 146000 nM. In data set [2], this molecule returned an EC50 of 0.11 nM. Also, in data set [3], the half-life was 29 min.
With `COc1cnc(-c2cccnn2)c2[nH]cc(C(=O)C(=O)N3CCN(C(=O)c4ccccc4)CC3)c12`, the Papp in data set [1] is 2.4 ×10⁻⁶ cm/s. For the same molecule, the cytotoxic concentration (CC50) with MT2 was over 300000 nM. Further, it took 0.17 nM to reach a half-maximal effect in data set [2] (EC50). Further, the half-life in data set [3] turned out to be 29 min.
Take `COc1cnc(-c2cc[nH]n2)c2[nH]cc(C(=O)C(=O)N3CCN(C(=O)c4ccccc4)CC3)c12`: the Papp in data set [1] is under 1 ×10⁻⁶ cm/s. The cytotoxic concentration (CC50) with MT2 was 3000 nM. The same molecule showed a concentration for a half-maximal effect (EC50) in data set [2] of 0.26 nM. Further, the half-life in data set [3] was 47 min.
On to `CCCS(=O)(=O)c1ncn(-c2ncc(OC)c3c(C(=O)C(=O)N4CCN(C(=O)c5ccccc5)CC4)c[nH]c23)n1`, for which, in the data set with MT2, the half-maximal cytotoxic concentration (CC50) worked out at 207000 nM. In data set [2], this molecule returned an EC50 of 0.78 nM.
Take `COc1cnc(-c2ccsc2)c2[nH]cc(C(=O)C(=O)N3CCN(C(=O)c4ccccc4)CC3)c12`: the Papp in data set [1] came out at 3.9 ×10⁻⁶ cm/s. Also, the CC50 in the data set on MT2 stood at 43000 nM. The molecule also gave a 50% effective concentration (EC50) in data set [2] of 0.13 nM. The half-life in data set [3] amounted to 13 min.
For the molecule `COc1cnc(-n2cc(C)cn2)c2[nH]cc(C(=O)C(=O)N3CCN(C(=O)c4ccccc4)CC3)c12`, the CC50 in the data set on MT2 was 243000 nM.
For the molecule `COc1ncn(-c2ncc(OC)c3c(C(=O)C(=O)N4CCN(C(=O)c5ccccc5)CC4)c[nH]c23)n1`, the half-maximal cytotoxic concentration (CC50) with MT2 amounted to 285000 nM. Further, the EC50 in data set [2] amounted to 0.13 nM.
As to `CCCSc1ncn(-c2ncc(OC)c3c(C(=O)C(=O)N4CCN(C(=O)c5ccccc5)CC4)c[nH]c23)n1`, the 50% cytotoxic concentration (CC50) with MT2 came out at 7000 nM. Further, the concentration giving a half-maximal response (EC50) in data set [2] amounted to 0.015 nM.
With `COc1cnc(-c2cn(C)c(=O)cn2)c2[nH]cc(C(=O)C(=O)N3CCN(C(=O)c4ccccc4)CC3)c12`, the 50% cytotoxic concentration (CC50) in the data set with MT2 was over 150000 nM. In data set [2], it took 0.26 nM to reach a half-maximal effect (EC50).
For the molecule `COc1cccc(-c2ncc(OC)c3c(C(=O)C(=O)N4CCN(C(=O)c5ccccc5)CC4)c[nH]c23)n1`, in the data set with MT2, the cytotoxic concentration (CC50) stood at 64000 nM. In data set [2], this molecule showed an EC50 of 0.91 nM. The half-life in data set [3] was 8 min.
For `COc1cnc(-c2ccco2)c2[nH]cc(C(=O)C(=O)N3CCN(C(=O)c4ccccc4)CC3)c12`, the Papp in data set [1] was 8.6 ×10⁻⁶ cm/s. Further, the CC50 in the data set on MT2 fell in the range of 281000 to 300000 nM. It took 0.02 nM to reach a half-maximal effect in data set [2] (EC50). Also, the half-life in data set [3] was found to be 19 min.
Regarding `COc1cnc(-c2cscn2)c2[nH]cc(C(=O)C(=O)N3CCN(C(=O)c4ccccc4)CC3)c12`, the Papp in data set [1] was 21.7 ×10⁻⁶ cm/s. The EC50 in data set [2] is 0.11 nM. In addition, the half-life in data set [3] is 39 min.
With `CNC(=O)c1ncn(-c2ncc(OC)c3c(C(=O)C(=O)N4CCN(C(=O)c5ccccc5)CC4)c[nH]c23)n1`, the cytotoxic concentration (CC50) in the data set with MT2 was over 300000 nM. This molecule came in with an EC50 in data set [2] of 0.1 nM.
Turning to `COc1cnc(-n2cnc(N3CCN(C)CC3)n2)c2[nH]cc(C(=O)C(=O)N3CCN(C(=O)c4ccccc4)CC3)c12`, the 50% cytotoxic concentration (CC50) in the data set on MT2 was over 300000 nM. Moreover, a half-maximal response in data set [2] (EC50) required 0.14 nM.
Take `COc1cnc(-c2cnccn2)c2[nH]cc(C(=O)C(=O)N3CCN(C(=O)c4ccccc4)CC3)c12`: the Papp in data set [1] is 17 ×10⁻⁶ cm/s. Also, in the data set with MT2, the half-maximal cytotoxic concentration (CC50) was 3460 nM. The same molecule returned an EC50 in data set [2] of 0.04 nM. Moreover, the half-life in data set [3] was found to be 19 min.
On the same counts, the results for `COc1cnc(-c2cnc(O)cn2)c2[nH]cc(C(=O)C(=O)N3CCN(C(=O)c4ccccc4)CC3)c12` are under 1.5 ×10⁻⁶ cm/s, over 300000 nM, 0.04 nM and over 100 min.
For `COc1cnc(-n2cnc(C(=O)N3CCN(C)CC3)n2)c2[nH]cc(C(=O)C(=O)N3CCN(C(=O)c4ccccc4)CC3)c12`, in the data set on MT2, the CC50 is over 150000 nM. In data set [2], this molecule returned a concentration for a half-maximal effect (EC50) of 6.54 nM.
On the same counts, the results for `COc1cnc(-n2ccc(CN(C)C)n2)c2[nH]cc(C(=O)C(=O)N3CCN(C(=O)c4ccccc4)[C@H](C)C3)c12` are over 300000 nM and 19.8 nM.
Take `COc1cnc(-c2ccncc2)c2[nH]cc(C(=O)C(=O)N3CCN(C(=O)c4ccccc4)CC3)c12`: the CC50 in the data set with MT2 stood at 6000 nM. In data set [2], a half-maximal effect (EC50) was put at 0.33 nM.

Values taken from ChEMBL document CHEMBL4130629 (J Med Chem, 2018).
